Source: ChEMBL document CHEMBL1138286, “Synthesis and biological evaluation of N-(aryl)-2-thiophen-2-ylacetamides series as a new class of antitubercular agents” (2007)
In brackets after ≈: the same amount, converted by molar mass. Activity calls are given as the source filed them. The calls are words filed in the database; no cut-off is given here.

How the values were obtained:
Type in all cases: functional
[1] = tested on: Mycobacterium tuberculosis; experiment: Antibacterial activity against Mycobacterium tuberculosis ATTC 27294 after 5 days by MABA assay; conditions: for MIC: 120 h
In short: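 Microplate Alamar blue assay in Middlebrook 7H9 broth. Compounds serially diluted on the plate to final concentrations of […]. Plates sealed and incubated at 37 °C for 5 days. A 1:1 mix of Alamar blue and 10% Tween 80 was then added and plates incubated 24 h. Blue scored as no growth, pink as growth. MIC is the lowest concentration preventing the blue-to-pink change.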

J774 [2] = experiment: Cytotoxicity against murine J774 cells assessed as cell viability at 0.1 ug/mL after 18 hrs by MTT assay; conditions: Mus musculus, J774, 18 h; read-out: Activity
In short: (§1)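 J774 macrophages plated at 2.5 × 10⁶ cells/mL and held 1 h at 37 °C under 5% CO₂. Non-adherent cells were washed off with RPMI 1640. Adherent cells were exposed in triplicate to compound at 0.1, 1.0, 10.0 or 100 µg/mL, with medium alone as live control and 3% Tween 20 as dead control. After 18 h, MTT was added for 4 h, formazan was dissolved in DMSO, and A540 was read.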

J774 [3] = experiment: Cytotoxicity against murine J774 cells assessed as cell viability at 100 ug/mL after 18 hrs by MTT assay; conditions: Mus musculus, J774, 18 h; read-out: Activity; in short: as §1
J774 [4] = experiment: Cytotoxicity against murine J774 cells assessed as cell viability at 1 ug/mL after 18 hrs by MTT assay; conditions: Mus musculus, J774, 18 h; read-out: Activity; in short: as §1
J774 [5] = experiment: Cytotoxicity against murine J774 cells assessed as cell viability at 10 ug/mL after 18 hrs by MTT assay; conditions: Mus musculus, J774, 18 h; read-out: Activity; in short: as §1

O=C(Cc1cccs1)Nc1ccc2c(c1)OCO2
Activity [1]: inactive

CO[C@H]1/C=C/O[C@@]2(C)Oc3c(C)c(O)c4c(O)c(c(/C=N/N5CCN(C)CC5)c(O)c4c3C2=O)NC(=O)/C(C)=C\C=C\[C@H](C)[C@H](O)[C@@H](C)[C@@H](O)[C@@H](C)[C@H](OC(C)=O)[C@@H]1C [RIFAMPIN]
MIC [1]: 1 µg/mL (≈ 1.22 µM)

O=C(Cc1cccs1)Nc1ccc(F)cc1Cl
Activity [1]: inactive

O=C(Cc1cccs1)Nc1cccc(Cl)c1
MIC [1]: 50 µg/mL (≈ 199 µM)
viability at 0.1 µg/mL (J774 [2]): 100%
viability at 100 µg/mL (J774 [3]): 100%
viability at 1 µg/mL (J774 [4]): 100%
viability at 10 µg/mL (J774 [5]): 100%

O=C(Cc1cccs1)Nc1ccc(Cl)cc1
MIC [1]: 100 µg/mL (≈ 397 µM)

O=C(Cc1cccs1)Nc1cccc([N+](=O)[O-])c1
Activity [1]: inactive

COc1ccc(NC(=O)Cc2cccs2)cc1
Activity [1]: inactive

O=C(Cc1cccs1)Nc1ccc(Cl)cc1F
MIC [1]: 100 µg/mL (≈ 371 µM)

NNC(=O)c1ccncc1 [ISONIAZID]
MIC [1]: 0.2 µg/mL (≈ 1.46 µM)

O=C(Cc1cccs1)Nc1ccccc1C(F)(F)F
Activity [1]: inactive

O=C(Cc1cccs1)Nc1ccc([N+](=O)[O-])cc1
MIC [1]: 50 µg/mL (≈ 191 µM)
viability at 0.1 µg/mL (J774 [2]): 100%
viability at 100 µg/mL (J774 [3]): 85%
viability at 1 µg/mL (J774 [4]): 100%
viability at 10 µg/mL (J774 [5]): 100%

O=C(Cc1cccs1)Nc1ccc(F)cc1
MIC [1]: 100 µg/mL (≈ 425 µM)

Cc1ccccc1NC(=O)Cc1cccs1
MIC [1]: 100 µg/mL (≈ 432 µM)

O=C(Cc1cccs1)Nc1cccc(C(F)(F)F)c1
Activity [1]: inactive

O=C(Cc1cccs1)Nc1ccccc1[N+](=O)[O-]
Activity [1]: inactive

O=C(Cc1cccs1)Nc1c(Cl)cccc1Cl
Activity [1]: inactive

O=C(Cc1cccs1)Nc1ccccc1
MIC [1]: 25 µg/mL (≈ 115 µM)
viability at 0.1 µg/mL (J774 [2]): 100%
viability at 100 µg/mL (J774 [3]): 100%
viability at 1 µg/mL (J774 [4]): 100%
viability at 10 µg/mL (J774 [5]): 100%

COc1cccc(NC(=O)Cc2cccs2)c1
MIC [1]: 50 µg/mL (≈ 202 µM)
viability at 0.1 µg/mL (J774 [2]): 100%
viability at 100 µg/mL (J774 [3]): 100%
viability at 1 µg/mL (J774 [4]): 100%
viability at 10 µg/mL (J774 [5]): 100%

COc1ccccc1NC(=O)Cc1cccs1
Activity [1]: inactive

O=C(Cc1cccs1)Nc1ccc(Br)cc1
Activity [1]: inactive

Cc1cccc(C)c1NC(=O)Cc1cccs1
Activity [1]: inactive

COc1ccc(OC)c(NC(=O)Cc2cccs2)c1
Activity [1]: inactive
